Source: publication PMC8154590 (The Journal of antibiotics, 2021)
Counter-ions that a name gives are not always drawn.

Tested on: M. smegmatis 70S ribosome (spectinomycin site: helix-34 of 16S rRNA and RpsE protein)
Assay: cell-free translation, luciferase read-out
Format: biochemical, Mycolicibacterium smegmatis
Details: purified 70S ribosomes, firefly luciferase mRNA
Method in brief: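 Purified M. smegmatis 70S ribosomes were used in translation reactions programmed with firefly luciferase mRNA that was transcribed in vitro with T7 RNA polymerase. Inhibition was read as loss of luciferase activity. IC50 was taken as the drug concentration that inhibits luciferase activity by 50%.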

In order of falling “Ribosome translation inhibition IC50” value:
1. CN[C@@H]1[C@H](O)[C@H](NC)[C@H]2O[C@@]3(O)C(=O)C[C@@H](C)O[C@H]3O[C@@H]2[C@@H]1Cl [compound 8, 6-Epi-chloro-6-deoxyspectinomycin dihydrochloride]  54.7 µg/mL
2. CN[C@H]1[C@@H](O)[C@@H](NC)C[C@H]2O[C@@H]3O[C@H](C)C[C@@](O)(CNCc4ccc(F)cc4)[C@]3(O)O[C@H]12 [compound 7, 6-Deoxy-3’-dihydro-3’(R)-[(4-fluorobenzyl)aminomethyl]spectinomycin trihydrochloride]  23.3 µg/mL
3. CN[C@H]1C[C@@H](NC)[C@H](O)[C@H]2O[C@@H]3O[C@H](C)C[C@@H](NC(=O)Cc4ccccn4)[C@]3(O)O[C@@H]21 [compound 10, 2-Deoxy-3’-deoxy-3’-dihydro-3’(R)-[(pyridin-2-yl)acetylamino]spectinomycin dihydrochloride]  10.2 µg/mL
4. CN[C@@H]1[C@H](O)[C@H](NC)[C@H]2O[C@@]3(O)C(=O)C[C@@H](C)O[C@H]3O[C@@H]2[C@H]1O [compound 1, Spectinomycin]  0.36 µg/mL

With `CN[C@H]1C[C@@H](NC)[C@H](O)[C@H]2O[C@@H]3O[C@H](C)CC(=O)[C@]3(O)O[C@@H]21` [compound 9, 2-Deoxyspectinomycin dihydrochloride] the “Ribosome translation inhibition IC50” value was greater than 60 µg/mL.
